ChEMBL document CHEMBL1144140, “Diterpenes from the fruits of Vitex rotundifolia” (J Nat Prod, 1999)
Active and inactive are the calls of the source. The rule behind the calls is not given here.

Assays:
Format in all cases: functional
[1] = Antioxidant activity at 0.5 mM by ferric-thiocyanate method
Outline: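 Linoleic acid peroxidation (ferric thiocyanate): sample (final 0.5 mM) with linoleic acid in EtOH/0.05 M phosphate buffer pH 7.0, kept dark at 40 °C for 5 days; aliquot diluted in 75% EtOH, ammonium thiocyanate and ferrous chloride in HCl added, absorbance at 500 nm read at 3 min. Control lacked compound; alpha-tocopherol and BHA standards.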

[2] = test system: Radical scavenging activity; assay: Antioxidant activity assessed as DPPH radical scavenging activity at 20 uM after 30 mins
Outline: (§1)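 DPPH scavenging: test sample in EtOH added to 0.1 M acetic acid buffer pH 5.5 plus 0.5 mM DPPH EtOH solution (stock); stood 30 min at room temperature; absorbance read at 517 nm, activity given as change in optical density. Standards alpha-tocopherol and L-cysteine.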

[3] = test system: Radical scavenging activity; assay: Antioxidant activity assessed as DPPH radical scavenging activity at 40 uM after 30 mins; outline: as §1
[4] = test system: Radical scavenging activity; assay: Antioxidant activity assessed as DPPH radical scavenging activity at 80 uM after 30 mins; outline: as §1
[5] = test system: Radical scavenging activity; assay: Antioxidant activity assessed as DPPH radical scavenging activity at 10 uM after 30 mins; outline: as §1

SMILES	Activity [1]	deltaA [2]	deltaA [3]	deltaA [4]	deltaA [5]
CC(C)c1cc2c(cc1O)[C@@]1(C)CCCC(C)(C)[C@@H]1CC2	Active	0.081	0.153	0.255	
COc1ccc(O)c(C(C)(C)C)c1.COc1ccc(O)cc1C(C)(C)C	Active				
Cc1c(C)c2c(c(C)c1O)CC[C@@](C)(CCC[C@H](C)CCC[C@H](C)CCCC(C)C)O2		0.471	0.934		0.252
N[C@@H](CS)C(=O)O		0.161	0.355	0.754	
